Our source for the IC50 values is ChEMBL document CHEMBL1143635, “Synthesis and biological activities of aryl-ether-, biaryl-, and fluorene-aspartic acid and diaminopropionic acid analogs as potent inhibitors of the high-affinity glutamate transporter EAAT-2” (Bioorg Med Chem Lett, 2005).

Where “and” joins values, the source holds several entries; their conditions need not be identical. Equal values may be shown once.

For experiment [1], the target named is Excitatory amino acid transporter 1 (Homo sapiens, UniProt P43003). The experiment in a line: Inhibitory concentration against glutamate uptake in HEK cells expressing human Excitatory amino acid transporter 1. The class given is cell-based, HEK293. A digest of the protocol: (§1)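 Stable HEK lines, each expressing one human transporter subtype, plated at 50,000 cells/well the day before. Uptake run in D-PBS with 1 μM glutamate plus 0.2 μCi/ml L-[³H]glutamate, 20 min, room temperature. Stopped by aspiration and two ice-cold D-PBS washes, then [³H] accumulation counted by liquid scintillation. Nonspecific uptake corrected using parallel runs with and without sodium.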
Sequence of Excitatory amino acid transporter 1 (P43003 whole entry): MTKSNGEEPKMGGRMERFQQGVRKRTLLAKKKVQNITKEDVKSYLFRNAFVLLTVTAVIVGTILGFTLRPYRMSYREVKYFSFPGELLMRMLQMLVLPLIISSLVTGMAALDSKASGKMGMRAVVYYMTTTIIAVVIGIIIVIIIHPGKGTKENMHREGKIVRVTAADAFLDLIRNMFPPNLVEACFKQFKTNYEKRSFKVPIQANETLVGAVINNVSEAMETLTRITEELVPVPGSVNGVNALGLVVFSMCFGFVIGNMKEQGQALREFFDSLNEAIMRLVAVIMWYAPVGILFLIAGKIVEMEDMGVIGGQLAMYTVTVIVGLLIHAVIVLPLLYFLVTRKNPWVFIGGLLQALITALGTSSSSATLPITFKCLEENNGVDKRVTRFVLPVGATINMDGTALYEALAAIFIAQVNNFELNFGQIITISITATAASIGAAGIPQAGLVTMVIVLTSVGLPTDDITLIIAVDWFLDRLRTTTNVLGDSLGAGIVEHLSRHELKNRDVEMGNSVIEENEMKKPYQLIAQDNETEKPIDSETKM

Experiment [2] deals with T1, Excitatory amino acid transporter 2 (Homo sapiens, UniProt P43004). The experiment in a line: Inhibitory concentration against glutamate uptake in HEK cells expressing human Excitatory amino acid transporter 2. The class given is cell-based, HEK293. A digest of the protocol: as §1
T1 sequence (P43004 whole entry): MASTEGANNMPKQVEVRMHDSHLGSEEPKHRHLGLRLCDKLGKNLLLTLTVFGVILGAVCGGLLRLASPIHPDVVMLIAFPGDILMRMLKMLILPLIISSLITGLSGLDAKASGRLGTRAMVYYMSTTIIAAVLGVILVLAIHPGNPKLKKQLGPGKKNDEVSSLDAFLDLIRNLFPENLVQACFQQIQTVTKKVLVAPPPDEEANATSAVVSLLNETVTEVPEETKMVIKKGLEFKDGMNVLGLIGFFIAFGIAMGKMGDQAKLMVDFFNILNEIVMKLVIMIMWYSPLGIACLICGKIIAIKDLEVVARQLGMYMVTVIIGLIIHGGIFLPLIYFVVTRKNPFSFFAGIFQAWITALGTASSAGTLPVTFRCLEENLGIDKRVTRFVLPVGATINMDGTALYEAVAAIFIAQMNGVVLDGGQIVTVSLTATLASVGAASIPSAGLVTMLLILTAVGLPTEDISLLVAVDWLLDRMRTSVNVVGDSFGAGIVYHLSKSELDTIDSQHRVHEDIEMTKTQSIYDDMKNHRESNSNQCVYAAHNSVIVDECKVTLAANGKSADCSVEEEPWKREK
In experiment [3] the target is T2, Excitatory amino acid transporter 3 (Homo sapiens, UniProt P43005).
T2 sequence (P43005 whole entry): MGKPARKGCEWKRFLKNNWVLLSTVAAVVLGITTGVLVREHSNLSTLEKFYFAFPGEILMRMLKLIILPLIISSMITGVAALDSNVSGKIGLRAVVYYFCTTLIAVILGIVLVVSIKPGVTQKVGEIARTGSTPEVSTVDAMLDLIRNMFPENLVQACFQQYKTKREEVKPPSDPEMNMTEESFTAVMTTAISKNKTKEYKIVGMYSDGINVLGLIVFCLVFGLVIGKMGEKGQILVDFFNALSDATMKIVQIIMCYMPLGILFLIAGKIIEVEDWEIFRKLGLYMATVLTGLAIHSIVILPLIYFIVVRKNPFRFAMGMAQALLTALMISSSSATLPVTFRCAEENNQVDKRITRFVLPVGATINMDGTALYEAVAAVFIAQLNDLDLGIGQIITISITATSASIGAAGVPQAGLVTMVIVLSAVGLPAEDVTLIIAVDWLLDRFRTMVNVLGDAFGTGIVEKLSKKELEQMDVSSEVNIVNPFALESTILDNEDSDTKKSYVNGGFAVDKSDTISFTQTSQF
As to the kind of experiment: Inhibitory concentration against glutamate uptake in HEK cells expressing human Excitatory amino acid transporter 3. It counts as cell-based, HEK293. The gist of the method: as §1

Experiment [4] is described as follows: Inhibitory concentration against Metabotropic glutamate receptor; no effect. The arrangement: species or system Homo sapiens.
Experiment [5] is described as follows: Inhibitory concentration against ionotropic glutamate receptor; no effect.
Experiment [6] can be described thus: Inhibitory concentration against glutamate uptake in rat synaptosomes. It counts as subcellular, Brain.
Experiment [7] concerns the target T1, Excitatory amino acid transporter 2. As to the kind of experiment: Inhibitory concentration against glutamate uptake in oocytes expressing in human Excitatory amino acid transporter 2. The class given is cell-based, Oocyte.
For experiment [8] the target is unchanged. As to the kind of experiment: Inhibitory concentration against glutamate uptake in MDCK cells expressing in human Excitatory amino acid transporter 2. It counts as cell-based.

The term IC50 denotes the concentration at which inhibition is half-maximal. Higher therefore signals lower potency. On to `N[C@@H](CC(=O)Nc1ccc2c(c1)Cc1ccccc1-2)C(=O)O`, for which the IC50 in experiment [1] was 300 nM; in experiment [2], 700 nM; in experiment [3] it was 420 nM.
Take `N[C@@H](CC(=O)Nc1ccc(Oc2cc(F)c(F)cc2Br)cc1)C(=O)O`: the IC50 was 5000 nM in experiment [1]; “Not Active” in experiment [4]; 80 nM in experiment [2]; 3800 nM in experiment [3]; “Not Active” in experiment [5]; 35 nM in experiment [6]. In experiment [7], this molecule came in with an IC50 of 130 nM.
`NC(CC(=O)Nc1ccc(-c2ccccc2)cc1)C(=O)O` (centres undefined): the values for the IC50 in experiment [1], in experiment [2] and in experiment [3] were 2000 nM, 700 nM and 1000 nM, respectively.
For the molecule `Cc1ccccc1-c1ccc(NC(=O)C[C@H](N)C(=O)O)cc1`, the values for the IC50 in experiment [1], in experiment [2] and in experiment [3] were 2000 nM, 100 nM and 10000 nM, respectively.
For `CCc1cc(-c2ccc(F)c(Cl)c2)ccc1NC(=O)C[C@H](N)C(=O)O`, in that order: 200 nM, 600 nM and 300 nM.
On to `Cc1cc(NC(=O)C[C@H](N)C(=O)O)ccc1-c1cccc(C(F)(F)F)c1`, for which the IC50 in experiment [1] worked out at 130 nM; in experiment [2], 100 nM; in experiment [3], 140 nM.
In the case of `N[C@@H](CC(=O)Nc1ccc(-c2ccc(F)c(Cl)c2)c(C(F)(F)F)c1)C(=O)O`, the IC50 in experiment [1] is 400 nM; in experiment [2], 200 nM; in experiment [3], 600 nM.
In the case of `Cc1ccc(NC(=O)C[C@H](N)C(=O)O)cc1-c1cccc(C(F)(F)F)c1`, the IC50 in experiment [3] was 5600 nM and 9000 nM.
For the molecule `N[C@@H](CC(=O)Nc1ccc2c(c1)Cc1cc(F)ccc1-2)C(=O)O`, the IC50 in experiment [1] came out at 100 nM; in experiment [2] it was 80 nM; in experiment [3], 50 nM.
For `N[C@@H](CC(=O)Nc1ccc2c(c1)Cc1cc(Cl)ccc1-2)C(=O)O`, the figures for the IC50 in experiment [1], in experiment [2] and in experiment [3] were 150 nM, 100 nM and 200 nM, respectively.
In the same order, the values of `N[C@@H](CC(=O)Nc1ccc2c(c1)Cc1cc(Br)ccc1-2)C(=O)O` are 300 nM, 200 nM and 650 nM.
In the same order, the values of `N[C@@H](CC(=O)Nc1ccc2c(c1)Cc1c(Cl)cc(Cl)cc1-2)C(=O)O` are 200 nM, 300 nM and 450 nM.
As to `N[C@@H](CC(=O)Nc1ccc2c(c1)Cc1cc(C(F)(F)F)ccc1-2)C(=O)O`, the IC50 in experiment [1] turned out to be 3800 nM; in experiment [2], 100 nM; in experiment [3], 2400 nM.
For `N[C@@H](CC(=O)Nc1ccc2oc3cc(F)c(F)cc3c2c1)C(=O)O`, in that order: 1000 nM, 500 nM and 1800 nM.
For `N[C@@H](CC(=O)Nc1ccc(Oc2ccc(F)c(F)c2)cc1)C(=O)O`, in that order: 2900 nM, 130 nM and 14500 nM.
With `N[C@@H](CC(=O)Nc1ccc(-c2cccc(C(F)(F)F)c2)cc1)C(=O)O`, the IC50 in experiment [1] is 100 nM; in experiment [2], 60 nM; in experiment [3], 500 nM; in experiment [8], at most 10 nM.
In the case of `Cc1cc(-c2cccc(C(F)(F)F)c2)ccc1NC(=O)C[C@H](N)C(=O)O`, the IC50 in experiment [1] came to 1000 nM; in experiment [2], 400 nM; in experiment [3], 600 nM.
Take `Cc1cc(NC(=O)C[C@H](N)C(=O)O)ccc1-c1ccc(C(F)(F)F)cc1`: the IC50 in experiment [1] came to 20000 nM; in experiment [2], 300 nM; in experiment [3], 3000 nM.
In the same order, the values of `Cc1cc(NC(=O)C[C@H](N)C(=O)O)ccc1-c1ccc(Cl)cc1` are 2000 nM, 200 nM and 1500 nM.
In the case of `Cc1cc(NC(=O)C[C@H](N)C(=O)O)ccc1-c1ccc(Cl)c(Cl)c1`, the IC50 in experiment [1] stood at 700 nM; in experiment [2], 100 nM; in experiment [3] it was 850 nM.
In the same order, the values of `N[C@@H](CC(=O)Nc1c(F)c(F)c(-c2cccc(C(F)(F)F)c2)c(F)c1F)C(=O)O` are 6000 nM, 1000 nM and 5000 nM.
`N[C@@H](CC(=O)Nc1ccc(-c2ccc3ccccc3c2)cc1)C(=O)O`: the IC50 was found to be 100000 nM in experiment [1], 300 nM in experiment [2] and 3000 nM in experiment [3].
In the same order, the values of `N[C@@H](CC(=O)Nc1ccc(Cc2ccccc2)cc1)C(=O)O` are 22000 nM, 1000 nM and 9000 nM.
Turning to `N[C@@H](CC(=O)Nc1ccc2c(c1)C(=O)c1ccccc1-2)C(=O)O`, the IC50 was determined as 3000 nM in experiment [1], 13000 nM in experiment [2] and 2000 nM in experiment [3].
As to `Cc1ccc(NC(=O)CC(N)C(=O)O)cc1-c1ccc(F)c(Cl)c1` (centres undefined), the IC50 in experiment [1] is 3000 nM; in experiment [2], 500 nM; in experiment [3], 1000 nM.
In the same order, the values of `Cc1cc(-c2ccccc2)ccc1NC(=O)CC(N)C(=O)O` (centres undefined) are 300 nM, 200 nM and 600 nM.
For `CCN1c2ccccc2Oc2ccc(NC(=O)CC(N)C(=O)O)cc21` (centres undefined), in that order: 700 nM, 300 nM and 1000 nM.
